As usually defined, the Tmax is the time at which the peak concentration occurs. A word on the inhibition: it is how much of the control response was suppressed. The term Kd denotes a measure of binding affinity in units of concentration. A high value points to a looser complex.

Structures are written as SMILES. Active and inactive are the calls of the source. The calls are words filed in the database; no cut-off is given here. Where only a bound is given, the exact number is not on record here.

A short description of data set [1]: Elimination half life in mouse at 0.5 mg/kg, iv administered as single dose. The format is ADME, organism-based. The settings on record: in vivo, read-out: beta t1/2 (converted). Put shortly: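 Male Kunming mice (20-25 g) and male Sprague Dawley rats (180-220 g) were fasted 12 h before dosing. Oral dosing was by gavage as a suspension in 0.5% sodium carboxymethyl cellulose; iv dosing was via tail vein in PEG400. Serial plasma samples were taken to 24 h, protein-precipitated with acetonitrile plus N-CH3 internal standard, and quantified by LC-MS/MS (n=3). Bioavailability = AUCoral/AUCiv.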

Data set [2] can be described thus: Tmax in rat at 3.5 mg/kg , po administered as single dose. The format is ADME, organism-based. As to conditions: in vivo. Put shortly:
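Male Kunming mice (20–25 g) and male SD rats (180–220 g) were fasted 12 h before dosing. Compound was suspended in 0.5% CMC-Na and given by gavage (5 mg/kg mice, 3.5 mg/kg rats), or dissolved in PEG400 and given iv via tail vein (0.5 mg/kg mice, 0.35 mg/kg rats). Plasma was sampled from 5 min to 24 h and analysed by LC-MS/MS (n=3). F = AUCoral/AUCiv.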

The target of data set [3] is Hemagglutinin (Influenza A virus (A/Puerto Rico/8/1934(H1N1))) (UniProt P03452). The data set can be described thus: Inhibition of Hemagglutinin in Influenza A virus (A/Puerto Rico/8/1934(H1N1))/H1N1 pseudovirus infected in 293FT cells assessed as reduction in virus infection at 50 ug/ml pre-treated with virus before infection and measured after 48 hrs by inverted fluorescence microscopy. The format is cell-based. The method in brief:
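PR8 pseudoviruses (IAV-GFP) carrying wild-type HA or a mutant HA (T30N/E233D/T359A or T359A) were made in 293FT cells by co-transfecting HA, NA, HIV backbone and GFP reporter plasmids, and supernatants were harvested at 48 h. Pseudovirus was pretreated with compound at 50 µg/ml for 1 h at 37 °C before infection. Infected GFP-positive cells were viewed by fluorescence microscopy 48 h p.i.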

The test system of data set [4] is Influenza A virus. The data set can be described thus: Antiviral activity against Influenza A virus (A/Puerto Rico/8/1934(H1N1)) infected in Kunming mouse assessed as improvement in body weight at 5 to 10 mg/kg/day, po starting 4 hrs after viral challenge and continued for 7 days and measured up to day 14 by plaque assay. The class given is functional, organism-based. The method in brief: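 Groups of 10 female Kunming mice were infected intranasally with PR8 (1000 PFU/mouse) on day 0 and dosed once daily for seven days. Weight and clinical signs were recorded daily. Mice losing more than 25% of pre-infection weight were scored dead and euthanized; survivors were killed on day 14.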

Data set [5] deals with Neuraminidase (Influenza A virus (A/Puerto Rico/8/1934(H1N1))) (UniProt P03468). The data set can be described thus: Inhibition of neuraminidase in inactivated Influenza A virus (A/Puerto Rico/8/1934(H1N1)) supernatants at 12.5 to 200 ug/mL pre-incubated for 30 mins by fluorescence based assay relative to control. The method in brief: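 Inactivated PR8 virus supernatant was mixed with compound diluted in 33 mM MES ([…]) and 4 mM CaCl2 for 30 min at 37 °C. MUNANA (20 µM) was then added for 30 min at 37 °C. The reaction was stopped with 25% ethanol and 0.1 M glycine, pH 10.7. Fluorescence was read at ex 360 and em 440 nm.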

Data set [6] deals with Hemagglutinin (Influenza A virus (A/Puerto Rico/8/1934(H1N1))) (UniProt P03452). The data set can be described thus: Inhibition of Hemagglutinin in Influenza A virus (A/Puerto Rico/8/1934(H1N1)) assessed as reduction in virus-induced aggregation of chicken erythrocytes at 3.125 to 50 ug/mL incubated for 60 mins by hemagglutination assay. The method in brief:
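Hemagglutination inhibition with PR8 virus and chicken RBCs standardized per the WHO manual. Virus was serially diluted 2-fold and 1% cRBCs were added at equal volume. After 60 min at 4 °C, negative wells show a sedimented red button and positive wells stay opaque without sedimentation. Compound was tested at 3.125–50 µg/mL.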

Data set [7] shares this target. The data set can be described thus: Inhibition of trypsin-mediated cleavage of Influenza A virus (A/Puerto Rico/8/1934(H1N1)) Hemagglutinin (HA0) at 50 ug/ml incubated for 30 mins by Coomassie blue fast staining and SDS-PAGE gel based trypsin susceptibility assay. Put shortly: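 About 5 µg PR8 HA protein was preincubated with about 50 µg/ml compound for 30 min at RT; controls received 2% DMSO. Samples were acidified with 1 M sodium acetate pH 5.0 (one kept at pH 7.0) for 20 min at 37 °C, then neutralized with 200 mM Tris pH 8.5. TPCK-trypsin was added at 1:50 by mass for 30 min at 37 °C. Samples were run on non-reducing 12% SDS-PAGE with Coomassie staining.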

The test system of another data set is Influenza A virus H3N2. The data set can be described thus: Antiviral activity against Influenza A virus H3N2 (A/swine/Minnesota/02719/2009) infected in MDCK cells by HA assay. The format is functional, organism-based. Put shortly: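 MDCK cells were infected at high moi (≈3.0 PFU/cell). Virus-containing supernatants were serially diluted 2-fold and mixed with an equal volume of 1% chicken red blood cells. After 60 min at 4 °C, wells were scored for button sedimentation versus opaque agglutination to give titers.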

The subject of data set [8] is Influenza A virus. The data set can be described thus: Antiviral activity against Influenza A virus (A/Puerto Rico/8/1934(H1N1)) infected in Kunming mouse assessed as decrease in lung TNFalpha level at 20 to 40 ug/day dosed intranasally starting 4 hrs after viral challenge and continued for 4 days by ELISA. The class given is functional, organism-based. Put shortly:
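Four-week-old female Kunming mice received PR8 intranasally (500 PFU/mouse in 40 µL PBS) and were then dosed once daily orally or intranasally. Lungs were collected on day 4, and TNF-α and IL-6 in lung tissue were measured by ELISA.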

Data set [9] in a line: Cumulative drug excretion in mouse urine at 5 mg/kg, po administered as single dose measured after 72 hrs. The class given is ADME, organism-based. As to conditions: read-out: Drug excretion. Put shortly:
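Single oral (gavage, 0.5% CMC-Na) or iv (tail vein, PEG400) dosing was given to male Kunming mice or Sprague Dawley rats held in metabolic cages. Urine and feces were collected at intervals to 72 h. Feces were dried, ground and homogenized in water (1:9 w/v). Samples were precipitated with acetonitrile containing internal standard and analysed by LC-MS/MS.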

Data set [10] addresses Hemagglutinin (Influenza A virus (A/Puerto Rico/8/1934(H1N1)), UniProt P03452). The data set can be described thus: Binding affinity to Influenza A virus (A/California/04/2009(H1N1)) Hemagglutinin at 1.5625 to 50 uM by SPR assay. The method in brief:
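HA protein was immobilized on CM5 chips. Compound (50, […], 12.5, 6.25, 3.125, 1.5625 µM) was injected for 2 min, followed by a 10-min PBST wash and regeneration with 2 mM NaOH for 30 s. Runs were at 25 °C with 2 µl/s flow, using a blank HA-free reference channel. KD was obtained from kinetic fitting.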

The nature of data set [11]: Toxicity in Kunming mouse assessed as effect on CK-MB level at 5 to 10 mg/kg/day, po for 7 days. The format is organism-based. As to conditions: in vivo, 168 h. The method in brief:
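Male Kunming mice (20–25 g) received compound orally at 5 or 10 mg/kg/day, suspended in 0.5% sodium carboxymethyl cellulose, once daily for 7 days; controls received vehicle. Serum was collected under isoflurane 24 h after the last dose. AST, ALT, CR, BUN, LDH, CK and CK-MB were measured with commercial kits.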

Hemagglutinin (Influenza A virus (A/Puerto Rico/8/1934(H1N1))), sequence (P03452 whole entry): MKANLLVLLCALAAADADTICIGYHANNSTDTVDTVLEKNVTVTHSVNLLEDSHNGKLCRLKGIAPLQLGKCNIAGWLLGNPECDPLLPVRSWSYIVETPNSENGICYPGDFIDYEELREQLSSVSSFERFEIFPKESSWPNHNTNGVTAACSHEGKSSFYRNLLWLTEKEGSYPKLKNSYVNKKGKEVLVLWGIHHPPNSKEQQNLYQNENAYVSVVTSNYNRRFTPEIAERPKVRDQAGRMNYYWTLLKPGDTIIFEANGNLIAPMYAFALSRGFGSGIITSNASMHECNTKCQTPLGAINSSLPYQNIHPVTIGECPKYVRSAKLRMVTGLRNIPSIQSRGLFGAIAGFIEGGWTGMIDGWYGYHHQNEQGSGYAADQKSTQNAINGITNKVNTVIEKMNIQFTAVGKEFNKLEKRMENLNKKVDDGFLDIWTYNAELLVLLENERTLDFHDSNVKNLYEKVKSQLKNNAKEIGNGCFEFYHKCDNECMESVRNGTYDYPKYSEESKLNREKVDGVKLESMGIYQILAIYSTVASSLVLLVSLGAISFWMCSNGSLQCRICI
Neuraminidase (Influenza A virus (A/Puerto Rico/8/1934(H1N1))), sequence (P03468 whole entry): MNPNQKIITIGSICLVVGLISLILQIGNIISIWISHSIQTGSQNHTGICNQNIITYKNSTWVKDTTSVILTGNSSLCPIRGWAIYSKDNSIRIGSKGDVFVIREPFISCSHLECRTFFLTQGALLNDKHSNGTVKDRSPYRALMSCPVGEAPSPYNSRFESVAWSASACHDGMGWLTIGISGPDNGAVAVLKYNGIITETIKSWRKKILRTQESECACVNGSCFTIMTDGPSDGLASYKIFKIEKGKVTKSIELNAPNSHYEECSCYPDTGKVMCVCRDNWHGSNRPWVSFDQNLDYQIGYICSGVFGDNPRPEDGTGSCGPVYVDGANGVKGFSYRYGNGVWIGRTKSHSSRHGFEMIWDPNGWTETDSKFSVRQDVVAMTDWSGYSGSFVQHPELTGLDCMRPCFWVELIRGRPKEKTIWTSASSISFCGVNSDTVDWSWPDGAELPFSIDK
Hemagglutinin (Influenza A virus (A/Puerto Rico/8/1934(H1N1)), UniProt P03452), sequence (P03452 whole entry): as the sequence (P03452 whole entry) above

For the molecule `CC(=O)c1cc(C)c(O)c(Cc2[nH]c3ccccc3c2Cc2c(O)c(C)cc(C(C)=O)c2O)c1O`, the half-life in data set [1] was 3.4 h. Also, in data set [2], the Tmax was determined as 4.3 h. Moreover, the inhibition entry in [3] and in data set [6] was “Active” throughout. Also, the outcome in the data set on Influenza A virus [4] and in the data set with Influenza A virus [8] was Active. In data set [5], this molecule showed an inhibition below 15%. In addition, the inhibition result in data set [7] is “inactive”. Moreover, the Activity result is “Dose-dependent effect” with Influenza A virus H3N2 and “Non-Toxic” in data set [11]. Also, the dose excreted at 72 h in data set [9] amounted to 0.03%. In data set [10], the Kd amounted to 6.9 µM.

(Values after ChEMBL document CHEMBL4619773, “Chemoreactive-Inspired Discovery of Influenza A Virus Dual Inhibitor to Block Hemagglutinin-Mediated Adsorption and Membrane Fusion” (J Med Chem, 2020).)
